Measured values taken from ChEMBL document CHEMBL1126217, “Side-chain derivatives of biologically active nucleosides. 1. Side-chain analogs of 3'-azido-3'-deoxythymidine (AZT)” (J Med Chem, 1992).
Values after ≈ are worked out from the molar mass of the structure shown. Active and inactive are the calls of the source. The calls are words filed in the database; no cut-off is given here.

Tests used:
MT4 = assay: Inhibitory activity toward HIV replication in MT-4 cells; format: functional, cell-based; details: Homo sapiens
How it was run: (§1)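 Infected cells mixed with serial compound dilutions (tested up to 200 μg/mL) and incubated 5 days at 37 °C. Viable cells counted microscopically in a hematocytometer by trypan blue exclusion to give 50% effective and cytotoxic concentrations.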

Human alphaherpesvirus 2 [1] = assay: Inhibitory activity against herpes simplex virus type-2 (HSV-2) at a concentration 400 ug/mL; not effective; format: functional, organism-based
[2] = system: Human immunodeficiency virus; assay: Compound was evaluated for the cytotoxic concentration against HIV; format: functional; details: Human immunodeficiency virus 1; how it was run: as §1
Vaccinia virus [3] = assay: Inhibitory activity against Vaccinia virus(VV) at a concentration 400 ug/mL; not effective; format: functional, organism-based; details: Orthopoxvirus vaccinia
[4] = Inhibitory activity against herpes simplex virus type-1 (HSV-1) at a concentration 400 ug/mL; not effective; format: functional, organism-based; details: Human alphaherpesvirus 1
Vaccinia virus [5] = assay: Inhibitory activity towards Vaccinia virus(VV); format: functional; details: Orthopoxvirus vaccinia
[6] = system: Vesicular stomatitis virus; assay: Inhibitory activity towards Vesicular stomatitis virus(VSV); format: functional
Human alphaherpesvirus 2 [7] = assay: Inhibitory activity towards herpes simplex virus type-2 (HSV-2)
Human alphaherpesvirus 1 = assay: Inhibitory activity towards herpes simplex virus type-1 (HSV-1)
Vaccinia virus [8] = assay: Inhibitory activity against Vaccinia virus(VV)at a concentration 400 ug/mL; not effective; format: functional, organism-based; details: Orthopoxvirus vaccinia

Structure (SMILES) | EC50 (MT4) [µg/mL] | CC50 (Human alphaherpesvirus 2 [1]) | CC50 [2] [µg/mL] | CC50 (Vaccinia virus [3]) | HSV-1 inhibitory activity [4] | CC50 (Vaccinia virus [5]) [µg/mL] | CC50 [6] [µg/mL] | CC50 (Human alphaherpesvirus 2 [7]) [µg/mL] | CC50 (Human alphaherpesvirus 1) [µg/mL] | CC50 (Vaccinia virus [8])
Cc1cn([C@H]2C[C@H](N=[N+]=[N-])[C@@H](CO)O2)c(=O)[nH]c1=O [ZIDOVUDINE] | 0.002 (≈ 0.00748 µM) | – | – | – | – | – | – | – | – | –
Cc1cn(C2CC(N=[N+]=[N-])C(CCO)O2)c(=O)[nH]c1=O (configuration not stated) | – | inactive | 200 (≈ 711 µM) | inactive | inactive | – | – | – | – | –
Cc1cn(C2CC(N=[N+]=[N-])C([C@@H](C)O)O2)c(=O)[nH]c1=O (some centres not stated) | – | – | > 200 | – | – | 300 (≈ 1070 µM) | > 400 | 300 (≈ 1070 µM) | 150 (≈ 533 µM) | –
Cc1cn(C2CC(N=[N+]=[N-])C([C@H](O)CO)O2)c(=O)[nH]c1=O (some centres not stated) | – | inactive | > 200 | – | inactive | – | – | – | – | inactive
Cc1cn(C2CC(N=[N+]=[N-])C([C@@H](O)CO)O2)c(=O)[nH]c1=O (some centres not stated) | – | inactive | 17.7 (≈ 59.5 µM) | – | inactive | – | – | – | – | inactive
Cc1cn(C2CC(N=[N+]=[N-])C([C@H](C)O)O2)c(=O)[nH]c1=O (some centres not stated) | – | inactive | > 200 | – | inactive | – | – | – | – | inactive
